Experimental data taken from paper PMC3281520 (Nature chemical biology, 2012).

Columns and labels:
[1] = target: T1, ProRS (amino acids 998–1513 of human EPRS) (Homo sapiens, UniProt P07814); experiment: [3H]-HFol binding to immobilized ProRS
T1 sequence (P07814 998-1512 limits assumed): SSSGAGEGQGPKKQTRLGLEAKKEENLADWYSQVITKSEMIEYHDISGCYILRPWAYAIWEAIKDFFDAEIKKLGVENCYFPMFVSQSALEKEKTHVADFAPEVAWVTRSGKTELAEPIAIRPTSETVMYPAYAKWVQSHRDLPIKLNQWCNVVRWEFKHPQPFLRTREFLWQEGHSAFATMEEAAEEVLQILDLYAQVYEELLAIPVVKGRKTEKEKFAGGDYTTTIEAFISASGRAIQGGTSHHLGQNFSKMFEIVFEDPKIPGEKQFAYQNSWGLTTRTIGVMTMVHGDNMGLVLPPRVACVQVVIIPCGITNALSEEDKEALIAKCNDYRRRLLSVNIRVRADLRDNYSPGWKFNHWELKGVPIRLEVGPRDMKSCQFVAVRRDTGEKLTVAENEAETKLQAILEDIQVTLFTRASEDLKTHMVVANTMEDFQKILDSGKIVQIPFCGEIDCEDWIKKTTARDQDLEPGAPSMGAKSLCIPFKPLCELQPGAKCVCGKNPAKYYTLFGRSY
Method in brief: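 His6-tagged human EPRS prolyl-tRNA synthetase domain, expressed in E. coli, immobilized on Ni-NTA beads. Beads washed twice in ice-cold buffer; bound counts by scintillation, with beads given tag-free E. coli extract as background.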

[2] = tested on: primary murine CD4+ CD25− T cells; experiment: Th17 cell differentiation; format: cell-based, mouse
Method in brief: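 CD4+ CD25− T cells from spleens and peripheral lymph nodes of wild-type C57B/6 mice, TCR-activated under Th17-polarizing conditions with test compound and amino acid supplements: 10x EAA or NEAA mixes, or single amino acids at 1 mM. Day 4 restimulation with PMA 10 nM, ionomycin and brefeldin A for 4–5 h. Intracellular cytokine staining, flow cytometry; % IL-17+ IFNγ− cells, triplicate wells, SD.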

[3] = tested on: translation in rabbit reticulocyte lysate (RRL); experiment: Cell free in vitro translation in rabbit reticulocyte lysate; format: biochemical; details: for effect on translation of luciferase RNA in RRL: cell free, luminescence assay (Fig. 2a, 2b); for translation of Nopropep (proline-free polypeptide) in RRL / translation of Propep (polypeptide with proline dipeptide) in RRL: inhibitor 1 μM, anti-myc Western blot (Fig. 2c)
Method in brief: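 Rabbit reticulocyte lysate per kit instructions, standard amino acid mix diluted 5-fold; sometimes preincubated at 30 degrees with another RNA to deplete endogenous charged tRNAs. Luciferase mRNA translation read by luciferase luminescence. Rescue with amino acid mixtures or single amino acids at 1 mM each; triplicates, SD. Myc-tagged peptides ± proline dipeptide: inhibitors 1 μM, proline 1 mM, anti-myc Western blot.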

AAR pathway in MEFs = experiment: AAR pathway activation in MEFs; format: cell-based, mouse; details: 2 hours (Fig. 5a); for stimulation of GCN2 phosphorylation in the presence of proline: 2 mM proline
Method in brief: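 MEFs grown in 10% FCS/DMEM, then exposed to test compound with or without 2 mM proline for 2 h. Lysis was in RIPA with 5 mM EDTA, phosphatase and protease inhibitors. Western blot for total GCN2 and Thr898-phospho-GCN2; three separate experiments. For CHOP: 50 nM test compound ± 2 mM proline, lysis 6 h later, CHOP Western blot with cytoplasmic actin as loading control.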

[4] = tested on: prolyl-tRNA charging in the RRL system; experiment: tRNA charging in RRL; format: biochemical, rabbit; details: doses comparable to those that inhibit translation (Fig. 2d)
Method in brief: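 Rabbit reticulocyte lysate incubated with 1 μCi 14C-proline or 35S-methionine, added bovine tRNA and 2 μM puromycin to block use of charged tRNA in translation, with or without test compound. Total tRNA then extracted with a small-RNA isolation kit. Radioactivity in tRNA measured by liquid scintillation counting; triplicates, SD.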

[5] = target: prolyl tRNA synthetase domain of human EPRS (ProRS) (Homo sapiens, UniProt P07814); experiment: Assay of ProRS activity; format: biochemical
[6] = tested on: mouse embryo fibroblasts (MEFs); experiment: ECM gene expression and protein production in fibroblasts; format: cell-based
Method in brief: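 MEFs in 10% FCS/DMEM were treated with 50 nM test compound and/or 2 mM proline. Exposure was 4 h for CHOP and S100A4 and 24 h for Col1A1 and Col1A2. mRNA by quantitative RT-PCR, normalised to TBP, relative to untreated. Triplicate determinations from triplicate plates; two-tailed Student's t test for compound alone versus compound plus proline.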

mTORC1 signaling = mTORC1 signaling in T cells and fibroblasts; format: cell-based, mouse; details: 100 nM HF in MEFs (Supplementary Fig. 10)
[7] = Intracellular HF levels by anti-HF ELISA; format: in vitro ADME, mouse; details: MEFs, 2 mM proline, 2 hours (Supplementary Fig. 11)

C[C@H](N)C(=O)NS(=O)(=O)OC[C@H]1O[C@@H](n2cnc3c(N)ncnc32)[C@H](O)[C@@H]1O [AlaSAd, alanyl sulfamoyl adenosine]
inhibition of binding of [3H]-HFol to ProRS at 50 nM ([1]; 50 nM (Fig. 4a)): partially inhibited

C[C@@H]1C[C@H](C)C[C@H](C)[C@@H](O)CC(=O)O[C@H]([C@@H]2CCC[C@H]2C(=O)O)C/C=C/C=C(/C#N)[C@H](O)[C@@H](C)C1 [Borrelidin, borrelidin]
Th17 cell differentiation ([2]; Th17 polarizing conditions, borrelidin 6 nM (Supplementary Fig. 13)): inhibited | effects on Th17 differentiation on addition of excess cognate amino acid ([2]; threonine 1 mM (Fig. 6b)): reversed

O=C(C[C@H]1NCCC[C@@H]1O)Cn1cnc2ccccc2c1=O [FF, febrifugine]
effect on translation of luciferase RNA in RRL [3]: inhibited | translation of Nopropep (proline-free polypeptide) in RRL [3]: no effect | translation of Propep (polypeptide with proline dipeptide) in RRL [3]: prevent translation | stimulation of GCN2 phosphorylation in the presence of proline (AAR pathway in MEFs): abrogated | GCN2 phosphorylation in fibroblasts (AAR pathway in MEFs): stimulation

O=C(CC1NCCCC1O)Cn1cnc2cc(Br)c(Cl)cc2c1=O (stereo not shown) [HF, halofuginone]
incorporation of 14C-Pro into tRNA [4]: inhibited | competition of [3H]-HFol binding to ProRS ([1]; Fig. 3a): competed | effect on translation of luciferase RNA in RRL [3]: inhibited | translation of Nopropep (proline-free polypeptide) in RRL [3]: no effect | translation of Propep (polypeptide with proline dipeptide) in RRL [3]: prevent translation | translation inhibited by HF, after supplementation of RRL with excess amino acids ([3]; proline 1 mM, only proline is effective (Fig. 2a)): restores | Ki [5]: 18.3 nM | inhibition of ECM proteins in the presence of proline ([6]; 2 mM proline in the media (Supplementary Fig. 15)): reversed | production of secreted Type I procollagen and of fibronectin ([6]; 24 hours treatment (Fig. 6d)): dramatically inhibited | expression of mRNA encoding CHOP ([6]; MEFs, HF 50 nM, 4 hours (Fig. 6c)): stimulated | mRNA levels of Col1A1, Col1A2, and S100A4 ([6]; MEFs, HF 50 nM, 4 hours (S100A4) or 24 hours (Col1A1, Col1A2), restored by proline (Fig. 6c)): inhibits | 35S-methionine incorporation into total protein ([6]; doses that inhibit ECM protein production (Fig. 6d)): did not significantly change | stimulation of GCN2 phosphorylation in the presence of proline (AAR pathway in MEFs): abrogated | GCN2 phosphorylation in fibroblasts (AAR pathway in MEFs): stimulation | Th17 differentiation in HF-treated T cells with individual amino acid supplement ([2]; 10 nM HF, proline 1 mM, only proline effective (Fig. 6a)): rescued | inhibition of mTORC1 signaling (mTORC1 signaling): without concomitant inhibition | intracellular accumulation of HF on proline addition [7]: not affected
